An excerpt weighted towards active compounds, which were near 1.4% of everything screened.
PAD4 FP inh: inhibitors of human PAD4; Q9UM07; recombinant PAD4, RCA probe fluorescence polarization; inhibition, % at 6.36 µM; hit rate 0.41% among 330,000;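 active = percent inhibition above a cutoff equal to the mean of all tested compounds plus 3 SD, cut at about 15% in these data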;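 also: 0% = PAD4 with RCA probe and DMSO and 100% = probe without PAD4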
Target sequence (Q9UM07 whole entry, looked up): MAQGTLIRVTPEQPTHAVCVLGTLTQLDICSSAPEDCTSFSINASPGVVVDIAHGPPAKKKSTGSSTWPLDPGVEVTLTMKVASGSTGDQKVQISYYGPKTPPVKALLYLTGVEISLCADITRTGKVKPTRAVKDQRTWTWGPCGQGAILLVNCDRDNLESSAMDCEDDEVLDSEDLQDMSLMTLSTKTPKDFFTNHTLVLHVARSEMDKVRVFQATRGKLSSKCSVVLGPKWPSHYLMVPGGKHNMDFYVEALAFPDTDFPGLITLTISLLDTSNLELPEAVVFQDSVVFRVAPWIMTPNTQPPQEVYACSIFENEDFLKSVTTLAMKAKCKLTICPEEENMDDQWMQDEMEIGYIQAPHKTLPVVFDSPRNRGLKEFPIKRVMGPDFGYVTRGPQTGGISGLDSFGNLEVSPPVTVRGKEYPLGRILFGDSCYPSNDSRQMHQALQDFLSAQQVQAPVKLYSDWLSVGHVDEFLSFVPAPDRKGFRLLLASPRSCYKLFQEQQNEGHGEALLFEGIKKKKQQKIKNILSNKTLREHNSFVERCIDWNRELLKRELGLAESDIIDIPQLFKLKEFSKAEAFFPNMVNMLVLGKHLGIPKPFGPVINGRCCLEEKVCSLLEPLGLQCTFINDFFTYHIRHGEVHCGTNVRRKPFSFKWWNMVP
GSTO1 inh: counter-screen for RBBP9 inhibitors: inhibitors of human GSTO1; P78417; recombinant GSTO1, activity-based probe fluorescence polarization; hit rate 1.1% among 300,000; inhibition, % at 5.96 µM;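 active = inhibition above the campaign mean inhibition plus 3 SD, cut at about 35% in these data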;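 also: 0% = GSTO1-1 with DMSO and 100% = wells lacking GSTO1-1 enzyme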
TDP2 inh: blocks human TDP2 phosphodiesterase activity; inhibition, % at 12.8 µM; recombinant TDP2, T5PNP hydrolysis, p-nitrophenol absorbance 415 nm; hit rate 0.34% among 370,000; AID 720702;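 active = inhibition above the mean of all tested compounds plus 3 SD, set per campaign, cut at about 25% in these data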;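 also: 0% = DMSO with enzyme and 100% = buffer with substrate but no TDP2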
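test system = human TDP2 enzyme | input = TDP2 enzyme at 120 nM final | medium = 50 mM Tris-HCl pH 7.5 with Mg2+, KCl, DTT, BSA | also added = T5PNP substrate, 5 mM | times = 2 h at 37 °C | technique = epi absorbance | benchmarks = high control without enzyme, low control DMSO plus TDP2 | replication = each compound tested once, singlicate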
Fh CTSL1 inh: blocks F. hepatica cathepsin L1 in PFM18AAP counter-screen; hit rate 0.49% among 300,000; AID 1906; inhibition, % at 5.96 µM; recombinant F. hepatica cathepsin L1, Z-Leu-Arg-MCA fluorescence;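 active = inhibition above the mean of all tested compounds plus 3 SD, set per screening campaign, cut at about 17% in these data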;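 also: 0% = plate median of test compound wells and 100% = 1 µM Z-Phe-Ala-diazomethylketone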
TDP2 confirm: human TDP2 inhibition, confirmation; hit rate 22% among 1,100; recombinant human TDP2, absorbance read-out; inhibition, % at 12.8 µM; shares compounds with TDP2 inh; AID 743263; in the data active = inhibition above about 25%;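 also: 0% = vehicle with enzyme and 100% = no enzyme buffer only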
Numbers without * were called inactive; · = no result given.

SMILES | PAD4 FP inh | GSTO1 inh | TDP2 inh | Fh CTSL1 inh | TDP2 confirm
O=c1[nH][nH]c(-c2ccccc2O)c1C(C[N+](=O)[O-])c1ccc(Br)cc1 (stereo unspecified) | -15 | 29 | 2 | 2 | ·
O=C(OCC(=O)N1CCN(C(=O)c2ccco2)CC1)C1=COCCO1 | -2 | 6 | 10 | -3 | ·
O=C(O)COc1ccc(/C=N/n2c(COc3ccccc3)nc3ccccc3c2=O)cc1 | -3 | 2 | 5 | 1 | ·
O=C(NC(=S)Nc1ccccc1N1CCCCC1)c1ccco1 | 4 | -5 | -17 | 3 | ·
Cc1ccc(O)c(CNc2cccc3cccnc23)c1 | -5 | 21 | 6 | -4 | ·
CCc1ccc(NC(=O)Nc2cc(C(=O)NCC3CCCO3)ccc2N2CC3CC(C2)c2cccc(=O)n2C3)cc1 (stereo unspecified) | 0 | 1 | 25* | 1 | 2
O=C(NCC1CCCO1)c1cccnc1Nc1ccccc1F (stereo unspecified) | 1 | -2 | 40* | -2 | 6
C=CCn1c(=S)[nH]c2sccc2c1=O | 1 | 7 | 60* | 3 | 2
O=C(NC(=S)Nc1ccccc1N1CCCC1)c1ccco1 | 1 | 28 | 38* | 21* | 29*
Cc1[nH][nH]c(=O)c1C(c1ccc(-c2ccc(C(=O)O)cc2)o1)c1c(C)[nH][nH]c1=O | · | · | 60* | · | 32*
Cc1cnc(C2OCCO2)c2cccc(N)c12 | · | · | 30* | · | 44*
CC(=O)NC1C(=O)N(CCN2CCOCC2)c2ccc(Br)cc21 (stereo unspecified) | 4 | -4 | 44* | -9 | 36*
Cc1cccn2c(=O)c(/C=C(\C#N)C(=O)NC3CCS(=O)(=O)C3)c(Oc3ccc(F)cc3)nc12 (stereo unspecified) | -1 | 12 | 3 | 0 | ·
CSCC[C@H](NC(=O)OC(C)(C)C)c1nnc(SCC(N)=O)o1 | 2 | 6 | -4 | 6 | ·
FC(F)(F)c1cc(Cl)c2nc(-c3ccco3)c(Cc3ccccc3C(F)(F)F)n2c1 | · | · | 6 | · | ·
Nn1cnnc1N/N=C/c1cc(Br)cc(Br)c1O | 4 | -20 | 54* | 2 | -5
Clc1ccc(CN2CCSCC2)c(Cl)c1 | 5 | 5 | 10 | 6 | ·
O=C(O)CSc1cc(NS(=O)(=O)c2cccc([N+](=O)[O-])c2)c2ccccc2c1O | · | · | 63* | · | 70*
O=C(N(c1ccccc1)c1ccccc1)N(c1ccccc1)c1ccccc1 | 0 | 12 | -5 | 2 | ·
COc1ccc2c(c1)Cc1sc(NC(C)=O)nc1-2 | -14 | 1 | 49* | 3 | 29*
Cc1ccc(CCNC(=O)Cn2ncc3c([nH]c4ccccc43)c2=O)cc1 | 0 | 13 | -16 | 9 | ·
S=C(Nc1ccc2nsnc2c1)N1CCCC1 | -16 | 29 | 67* | -2 | 45*
CC(C)(C)c1ccc(/C=N/Nc2nncn2N)cc1 | · | · | 67* | · | 4
Cc1ccc(S(=O)(=O)c2c[nH]c3cc4c(cc3c2=O)OCO4)cc1 | -1 | 11 | 26* | 2 | -8
Nc1ccc(N=Nc2ccccc2)c2ccccc12 | 0 | 5 | -7 | 3 | ·
SMILES | PAD4 FP inh | GSTO1 inh | TDP2 inh | Fh CTSL1 inh | TDP2 confirm
COc1ccc2c(c1)Cc1sc(NC(=O)c3ccco3)nc1-2 | -7 | 15 | 64* | 2 | 10
COc1ccccc1C(=O)NCC(=O)OCC(=O)Nc1cccc(S(=O)(=O)N(C)C)c1 | -2 | -2 | 9 | -14 | ·
CCCCNC(=O)C1(C)CCCCN1Cc1ccc(OCc2ccccc2)cc1 (stereo unspecified) | · | · | -5 | · | ·
CCOC(=O)[C@@H]1CSCCS(=O)(=O)N1C(=O)[C@H](Cc1ccccc1)NC(=O)OC(C)(C)C | · | · | 4 | · | ·
COc1cc(-c2[nH]nc3c2C(c2ccco2)C(C#N)=C(N)O3)cc(OC)c1OC (stereo unspecified) | -3 | 21 | 42* | 4 | 9
CCN(CC)c1ccc2cc(-c3nc(-c4cc5ccccc5oc4=O)cs3)c(=O)oc2c1 | · | · | 32* | · | 5
CCC(C)N1CCN(S(=O)(=O)c2ccc3ccccc3c2)CC1 (stereo unspecified) | -2 | -3 | 32* | 0 | 6
COc1ccc([C@H]2OC(=O)C[C@@H]2C(=O)N2CCCCC2)cc1OC | · | · | 9 | · | ·
CCn1ccnc1CNC(=O)c1ccc(OC2CCN(C(=O)COC)CC2)cc1 | 3 | 6 | 27* | 1 | -5
Cc1cc(C)c(C#N)c(SCC(=O)N(CCC#N)c2ccc3c(c2)OCCO3)n1 | · | · | 25* | · | 1
Cc1ccccc1CN1CCCCC(NC(=O)c2ccccc2F)C1=O (stereo unspecified) | · | · | 1 | · | ·
COc1ccc(-c2csc3ncnc(N4CCN(S(=O)(=O)c5cccc(C(F)(F)F)c5)CC4)c23)cc1 | 1 | -4 | 25* | 1 | 1
Cc1ccc(C)c(NC(=O)c2cnccn2)c1 | 1 | -2 | 29* | -2 | -1
CCCCN(C(C)=O)C1CC(=O)N(c2ccc(OCCC)cc2)C1=O (stereo unspecified) | 0 | 6 | 29* | -4 | -5
Cc1ccccc1OCC(O)CN1CCN(CC(O)COc2ccccc2C)C(C)C1 (stereo unspecified) | 1 | -7 | 26* | 2 | 5
CCCCn1c(NC(=O)CC)c(C#N)c2nc3ccccc3nc21 | -4 | 8 | -3 | 1 | ·
O=C(CN1C(=O)S/C(=C\c2ccc(F)cc2)C1=O)Nc1cccc(S(=O)(=O)NCc2ccco2)c1 | 1 | -1 | 27* | -1 | 0
Fc1ccc(Nc2cncc(-c3ccsc3)c2)cc1Cl | · | · | 81* | · | 52*
CCCCCCCCN1C(=O)[C@@H](CC(=O)N2CCC(c3ccccc3)CC2)C[C@@]2(C(=O)OC)C1=C[C@H](C(C)C)O[C@@H]2C1CC1 | · | · | 2 | · | ·
CCCC1CCC2(CC1)CCC2OC(=S)Nc1cccc(I)c1 (stereo unspecified) | · | · | 5 | · | ·
CC(=O)Nc1ccc(NCN2C(=O)C3C4CCC(C4)C3C2=O)cc1 (stereo unspecified) | 1 | 6 | 32* | -4 | 8
O=C(NCCc1nc2ccccc2n1CCOc1ccc2cccnc2c1)C1CCCCC1 | · | · | 4 | · | ·
Cc1[nH][nH]c(=O)c1C(c1c(C)[nH][nH]c1=O)c1cn(C)c2ccccc12 | · | · | 49* | · | 21
Cc1ccnc(NC(=O)Nc2ccc(F)cc2)c1 | 4 | -1 | -2 | -4 | ·
Cc1ccc(NCN2C(=O)C3C4CCC(C4)C3C2=O)cc1 (stereo unspecified) | -1 | 2 | · | 0 | ·
COc1ccc(Cc2nnc(SCC(=O)NC(C)c3ccccc3)o2)cc1 (stereo unspecified) | -1 | -3 | 72* | -2 | -6
CCNC(=S)NNC(=O)c1ccc(OC)cc1 | -8 | 1 | 65* | 2 | 3

Compound activity (PubChem)
